Our source for the ED50, Ratio and relative potency values is ChEMBL document CHEMBL1123858, “Synthesis and gastrointestinal pharmacology of a 3E,5Z diene analogue of misoprostol” (1987).

The subject of assay [1] is Canis familiaris. The assay can be described thus: Tested for gastric antisecretory activity in histamine-stimulated gastric fistula dogs by intragastric administration. The assay is classed as functional. The conditions noted are these: Canis lupus familiaris, Stomach, po. The method in brief: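 Conscious adult female beagles (6–12 kg) with simple gastric fistulas, fasted 18 h. After a 30-min basal period, drug given intragastrically via dosing plug with cannula closed 30 min, then histamine infused at 15 µg kg-1 h-1. Juice collected every 30 min for 4 h and titrated with 0.1 N NaOH to pH 7.0. ED50 is 50% inhibition of 4-h total acid output, from three-dose curves.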

The species named for assay [2] is Canis familiaris. The assay can be described thus: Activity ratio ED50 of diarrhea to ED50 of antisecretory in histamine -stimulated gastric fistula dogs. The assay is classed as functional, Canis lupus familiaris, Stomach. In short, it runs like this:
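Ratio of the 8-h rat diarrhea ED50 to the dog antisecretory ED50. Diarrhea: fasted (24 h) male Charles River rats (210–230 g; n = 6–12) given logarithmically graded oral doses and scored all-or-none hourly to 8 h, with ED50 from a maximum-likelihood logistic model. Antisecretory ED50: intragastric dosing in histamine-infused gastric fistula dogs, from 4-h acid output.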

In assay [3] the test system is Canis familiaris. The assay can be described thus: Tested for relative antisecretory potency in histamine-stimulated gastric fistula dogs by intragastric administration; value ranges from (0.13-0.48). The format is functional. The conditions noted are these: Canis lupus familiaris, Stomach, po. In short, it runs like this: (§1)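 Gastric fistula beagles given drug intragastrically, then histamine infused at 15 µg kg-1 h-1. Total acid output collected over 4 h by NaOH titration to pH 7.0, and percent inhibition curves built. Relative antisecretory potency and its limits were computed by bioassay statistical analysis of these dose-response data.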

Assay [4] concerns Canis familiaris. The experiment in a line: Tested for gastric antisecretory activity in histamine-stimulated Heidenhain pouch dogs by intravenous administration. The assay is classed as functional. Conditions: Canis lupus familiaris, Stomach.
Assay [5] relates to Canis familiaris. The experiment in a line: Tested for relative antisecretory potency in histamine-stimulated gastric fistula dogs by intragastric administration. The conditions noted are these: Canis lupus familiaris, Stomach, po. The assay is classed as functional. The method in brief: as §1
Assay [6] relates to Canis familiaris. The experiment in a line: Tested for relative antisecretory potency in histamine-stimulated gastric fistula dogs by intragastric administration; value ranges from (0.53-1.76). The assay is classed as functional. The conditions noted are these: Canis lupus familiaris, Stomach, po. The method in brief: as §1

Take `CCCCC(C)(O)C/C=C/[C@H]1[C@H](O)CC(=O)[C@@H]1CCCCCCC(=O)OC` (stereo not given in full) [MISOPROSTOL]: in the assay with Canis familiaris [1], the median effective dose (ED50) (as a rule, the dose at which the effect has come halfway, by size or by number of responders) is 0.28 µg/kg. The Ratio in the assay listed under Canis familiaris [2] is 1364. In the assay on Canis familiaris [3], this molecule came in with a relative potency of 0.26.
Molecule `CCCCC(C)(O)C/C=C/[C@H]1[C@H](O)CC(=O)[C@@H]1CC#C/C=C/CC(=O)OC` (stereo not given in full) yielded an ED50 in the assay with Canis familiaris [4] of over 1 µg/kg.
For `CCCCC(C)(O)C/C=C/[C@H]1[C@H](O)CC(=O)[C@@H]1C/C=C\C=C\CC(=O)OC` (stereo not given in full), in the assay on Canis familiaris [1], the ED50 is 0.08 µg/kg. The same molecule returned a relative potency with Canis familiaris [5] of 1. The Ratio in the assay listed under Canis familiaris [2] came to 1638.
In the assay with Canis familiaris [6], `CCCCC(C)(O)C/C=C/[C@H]1[C@H](O)CC(=O)[C@@H]1C/C=C\C=C/CC(=O)OC.CCCCC(C)(O)C/C=C/[C@H]1[C@H](O)CC(=O)[C@@H]1C/C=C\C=C\CC(=O)OC` (mixture of isomers) displayed a relative potency of 0.95. The same molecule showed an ED50 with Canis familiaris [1] of 0.08 µg/kg. Besides, the Ratio in the assay filed under Canis familiaris [2] was found to be 8025.
